This passage reports inhibition, Activity and binding results from ChEMBL document CHEMBL3632498, “Identification of small molecule inhibitors of the STAT3 signaling pathway: Insights into their structural features and mode of action” (Bioorg Med Chem Lett, 2015).

Structures are written as SMILES. The source made the active and inactive calls. The rule behind the calls is not given here.

In series [1] the target is Signal transducer and activator of transcription 3 (Homo sapiens) (UniProt P40763). In words: Inhibition of STAT3 transcriptional activity in human oncostatin M-stimulated HeLa cells at 10 uM after 24 hrs by luciferase reporter gene assay. It counts as cell-based. In a few lines:
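HeLa cells carrying a STAT3-luciferase reporter pretreated with DMSO or compound (10 µM) for 24 h, stimulated with oncostatin M 10 ng/mL for 5 h, then luciferase reporter activity measured.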

The target is the same in series [2]. Briefly: Inhibition of STAT3 phosphorylation in human MCF10A cells transformed with H-ras at 10 uM after 24 hrs by Western blot analysis. To be noted: MCF-10A. It counts as cell-based. Put shortly: (§1)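 Immunoblot of STAT3 phosphorylation in MCF10A-ras cells after 24 h treatment at 5 and 10 µM (analogs at 10 µM). In a thiol-reducing arm, cells got 0.5 mM DTT for 1 h before 10 µM compound for 24 h.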
On the technique in general: Immunoblotting shows a protein as a band on a membrane.

A short description of series [3]: Cytotoxicity against wild type human MCF10A cells at 2 uM after 24 hrs. It counts as cell-based. To be noted: mcf-10a. Put shortly:
(§2)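 MCF10A and MCF10A-ras cells exposed to each inhibitor for 24 h, then cytotoxicity measured.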

For series [4], the target named is Signal transducer and activator of transcription 3 (Homo sapiens) (UniProt P40763). In words: Inhibition of STAT3 phosphorylation in human MCF10A cells transformed with H-ras at 5 to 10 uM after 24 hrs by Western blot analysis. It counts as cell-based. To be noted: MCF-10A. Put shortly:
as §1

The test system of a further series is MCF7. Briefly: Cytotoxicity against human MCF7 cells at 1 to 5 uM after 24 hrs. It counts as functional, cell-based. Put shortly:
(§3)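 MCF7 and MDA-MB-231 breast cancer cells treated at the indicated concentrations for 24 h; viability then assessed.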

In series [5] the target is Signal transducer and activator of transcription 3 (Homo sapiens) (UniProt P40763). In words: Inhibition of STAT3 phosphorylation in human MCF10A cells transformed with H-ras at 1 to 10 uM after 24 hrs by Western blot analysis. As to conditions: MCF-10A. It counts as cell-based. In a few lines: (§4)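 MCF10A-ras cells treated at the indicated concentrations for 24 h; lysates immunoblotted for p-STAT3, total STAT3 and p-STAT1.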
Chain of Signal transducer and activator of transcription 3 (Homo sapiens) (P40763 whole entry): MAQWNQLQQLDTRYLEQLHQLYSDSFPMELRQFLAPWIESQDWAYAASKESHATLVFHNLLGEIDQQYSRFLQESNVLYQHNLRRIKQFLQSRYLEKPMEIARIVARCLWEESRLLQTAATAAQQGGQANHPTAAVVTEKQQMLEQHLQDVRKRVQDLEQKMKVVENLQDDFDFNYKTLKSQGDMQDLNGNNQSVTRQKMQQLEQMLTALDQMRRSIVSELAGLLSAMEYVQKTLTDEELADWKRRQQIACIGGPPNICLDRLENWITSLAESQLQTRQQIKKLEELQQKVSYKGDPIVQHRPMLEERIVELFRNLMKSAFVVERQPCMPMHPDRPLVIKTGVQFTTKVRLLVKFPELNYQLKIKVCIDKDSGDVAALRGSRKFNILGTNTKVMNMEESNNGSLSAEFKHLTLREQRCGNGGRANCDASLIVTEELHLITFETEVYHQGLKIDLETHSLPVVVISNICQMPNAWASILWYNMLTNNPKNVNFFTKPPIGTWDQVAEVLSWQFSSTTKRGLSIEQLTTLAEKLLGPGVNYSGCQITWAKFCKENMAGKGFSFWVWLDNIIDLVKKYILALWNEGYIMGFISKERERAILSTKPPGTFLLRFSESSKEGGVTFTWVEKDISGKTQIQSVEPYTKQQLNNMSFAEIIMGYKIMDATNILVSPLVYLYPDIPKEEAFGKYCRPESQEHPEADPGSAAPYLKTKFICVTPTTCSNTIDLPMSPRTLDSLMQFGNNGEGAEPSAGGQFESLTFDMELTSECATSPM

A further series concerns MDA-MB-231. In words: Cytotoxicity against human MDA-MB-231 cells at 1 to 5 uM after 24 hrs. It counts as functional, cell-based. In a few lines:
as §3

In the next series the test system is MCF-10A. Briefly: Cytotoxicity against human MCF10A cells transformed with H-ras at 2 uM after 24 hrs. It counts as functional, cell-based. Put shortly: as §2
In series [6] the target is T1, Signal transducer and activator of transcription 1-alpha/beta (Homo sapiens) (UniProt P42224).
T1 sequence (whole entry): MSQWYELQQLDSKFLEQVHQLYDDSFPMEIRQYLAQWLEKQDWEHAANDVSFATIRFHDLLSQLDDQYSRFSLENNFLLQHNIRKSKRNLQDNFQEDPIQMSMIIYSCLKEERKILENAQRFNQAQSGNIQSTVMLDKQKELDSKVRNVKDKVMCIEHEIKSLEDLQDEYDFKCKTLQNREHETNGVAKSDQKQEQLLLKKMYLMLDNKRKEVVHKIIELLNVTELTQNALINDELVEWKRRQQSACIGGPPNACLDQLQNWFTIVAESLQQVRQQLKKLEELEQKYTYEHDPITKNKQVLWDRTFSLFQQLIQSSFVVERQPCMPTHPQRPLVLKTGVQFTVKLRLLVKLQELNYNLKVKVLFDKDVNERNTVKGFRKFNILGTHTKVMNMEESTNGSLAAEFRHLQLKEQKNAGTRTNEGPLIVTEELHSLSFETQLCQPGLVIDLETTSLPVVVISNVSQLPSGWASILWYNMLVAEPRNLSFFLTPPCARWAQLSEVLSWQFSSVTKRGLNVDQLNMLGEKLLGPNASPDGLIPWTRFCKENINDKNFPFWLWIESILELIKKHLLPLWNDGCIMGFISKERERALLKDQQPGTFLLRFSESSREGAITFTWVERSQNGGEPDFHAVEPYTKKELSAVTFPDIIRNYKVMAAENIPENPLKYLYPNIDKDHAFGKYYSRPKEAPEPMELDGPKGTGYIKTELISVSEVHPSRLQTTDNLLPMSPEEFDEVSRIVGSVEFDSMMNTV
In words: Inhibition of STAT1 phosphorylation in human MCF10A cells transformed with H-ras at 1 to 10 uM after 24 hrs by Western blot analysis. It counts as cell-based. As to conditions: MCF-10A. Put shortly: as §4

The target in series [7] is Signal transducer and activator of transcription 3 (Homo sapiens) (UniProt P40763). In words: Binding to STAT3 in human MCF10A cells transformed with H-ras at 5 to 30 uM after 24 hrs using HRP-streptavidin by Western blot analysis. As to conditions: MCF-10A.

Turning to `COc1ccc(C(C)C(=O)c2ccc3c(c2OC)C=CC(C)(C)O3)cc1OC` (centres undefined), the inhibition result in [1] and in series [2] was “inactive” in each case.
For the molecule `C=C(C(=O)c1ccc2c(c1OC)C=CC(C)(C)O2)c1ccc(OC)c(OC)c1`, the Activity result in series [3] is “Non-toxic”. Also, the inhibition entry in [4], in series [1] and in [5] was “Active” throughout. In addition, the outcome in the series on MCF7, with MDA-MB-231 and in the series with MCF-10A was Active. In addition, the inhibition result in series [6] is “inactive”.
For `COc1ccc(CC(=O)c2ccc3c(c2OC)C=CC(C)(C)O3)cc1OC`, the inhibition entry in [1] and in series [2] was “inactive” in each case.
Take `C=C(C(=O)c1ccc2c(c1OC)C=CC(C)(C)O2)c1ccc(OC/C=C/CNC(=O)CCCC[C@@H]2SC[C@@H]3NC(=O)N[C@@H]32)c(OC)c1`: in [7], the binding result is “Active”.
In the case of `C=C(c1ccc(OC)c(OC)c1)C(O)c1ccc2c(c1OC)C=CC(C)(C)O2` (centres undefined), in series [1], the inhibition result was “inactive”.
